We go through three molecules from PMC11008256 (Cell reports. Physical science, 2024).

Series [1] deals with K. pneumoniae NTUH K2044. Put plainly: Antimicrobial activity, broth microdilution MIC. The class given is cell-based, Klebsiella pneumoniae. The following applies: LB used for MIC testing to determine dosage for skin model. The method, boiled down:
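Log-phase cells (an overnight LB culture diluted 1:100 in MHB at 37°C) seeded at 1 × 10^6 CFU mL-1 in LB for skin-model dosing, rather than the usual MHB. Peptide and polymyxin B control prepared in BSA buffer and tested at 0.0625–128 µmol L-1. Growth read as OD600; three independent replicates.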

Series [2] has as its system K. pneumoniae NTUH K2044. Put plainly: Skin abscess mouse model. It counts as in vivo, female CD-1 mice. The settings on record: single topical dose at MIC, monitored 4 days, n = 6.
Series [3] can be described thus: Peptide:polysaccharide aggregation assay. The following applies: 100 μmol L^−1 peptide, 300 μg mL^−1 polysaccharide. On the set-up: species or system Klebsiella pneumoniae. The method in brief:
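Polysaccharide hot-phenol-extracted from an overnight LB culture (60 min, 68°C; chloroform; ethanol precipitation) and quantified by uronic acid assay. Mixed with peptide in 10 mM potassium phosphate, then immediately spun 15,600 rpm for 15 min. Pellets resuspended in water, run on 4–8% bis-tris SDS-PAGE beside 2 µg purified polysaccharide, and Alcian blue-stained. Band density measured with the no-peptide control subtracted as background. Triplicate; ±SEM.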

Series [4] concerns pre-formed biofilms of K. pneumoniae NTUH K2044. Put plainly: Biofilm eradication. The class given is cell-based, Klebsiella pneumoniae. The settings on record: 60 μmol L^−1, 24 h. The method in brief:
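Overnight NTUH K2044 culture diluted to OD600 0.5 in TSB + 0.5% glucose. Biofilms grown 24 h at 37°C static in 35 mm dishes. Peptide diluted in BSA buffer (0.2% BSA, 0.01% acetic acid) plus MHB; untreated control received buffer plus MHB. Treatment 24 h at 37°C static. Dispersed cells and PBS-washed (×3), PBS-resuspended biofilm plated for CFU mL-1. ±SEM; one-way ANOVA with Dunnett versus untreated.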

Series [5] relates to K. pneumoniae NTUH K2044 biofilm matrix polysaccharides. Put plainly: Confocal microscopy imaging of biofilm polysaccharide matrix. The class given is cell-based, Klebsiella pneumoniae.
Series [6] concerns Human red blood cells. Description: Hemolytic activity assay. The settings on record: 1 to 128 μmol L^−1, 4 h room temperature, absorbance 405 nm. It counts as cell-based.

Where a name gives a salt, the structure may show the parent alone. Ends that are not written are not given here. Peptide text beside a SMILES is read from it.

For `CC[C@H](C)CCCCC(=O)N[C@@H](CCN)C(=O)N[C@H](C(=O)N[C@@H](CCN)C(=O)N[C@H]1CCNC(=O)[C@H]([C@@H](C)O)NC(=O)[C@H](CCN)NC(=O)[C@H](CCN)NC(=O)[C@H](CC(C)C)NC(=O)[C@@H](Cc2ccccc2)NC(=O)[C@H](CCN)NC1=O)[C@@H](C)O` [polymyxin B, polymyxin B sulfate, reference compound] (HELM PEPTIDE1{[CC[C@H](C)CCCCC(=O)[*:2]].[Dab].T.[Dab].[Dab].[Dab].[dF].L.[Dab].[Dab].T}$PEPTIDE1,PEPTIDE1,5:R3-11:R2$$$V2.0; N-terminus assumed; bridges inferred), in series [1], the “MIC used as dose for skin model” value turned out to be 1 µM. Further, the “mouse weight changes, skin damage (proxy of toxicity)” value in series [2] is on record as “No variations in weight, damage to the skin tissue, or other harmful consequences”.

For the molecule “PRPIPRPLPFPRPGPRPIPRPLPFPRPGPRPIPRP [Bac7 (24–59)]”, in series [3], the “aggregation with extracellular polysaccharides (in words)” value is on record as “highest aggregation potential”. In addition, in series [4], the “biofilm and dispersed CFU mL^−1” value was “did not significantly change”. Further, the “effect on biofilm polysaccharide matrix (confocal)” value is “drop in overall height (30 μm) and moderate change in the polysaccharide matrix” in series [5] (15 μmol L^−1, 24 h, concanavalin A Texas red stain); “polysaccharide matrix loss from the upper layers of the biofilm” in series [5] (60 μmol L^−1, 24 h).

With “RRIRPRPPRLPRPRPRPLPFPRPGPRPIPRPLPFP [Bac7 (1–35)]”, the “MIC used as dose for skin model” value in series [1] is 2 µM. In addition, the hemolysis result in series [6] is “limited ability to lyse red blood cells”. For the same molecule, the “mouse weight changes, skin damage (proxy of toxicity)” value in series [2] is listed as “No variations in weight, damage to the skin tissue, or other harmful consequences”.
